Measurements taken from article PMC2669315 (Bioorganic & medicinal chemistry, 2008).

Experiments:
[1] = test system: Hsp90; format: biochemical, rabbit
[2] = test system: Her2; assay: Her2 ELISA in SKBr3 cells; format: cell-based, human; settings: for fold decrease in Her2 degradative activity for meta substituents: meta chloro or methoxy substituent on the benzamide
Method in brief: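 SKBr3 cells were grown as for the proliferation assay, seeded at 3000/well, attached overnight, then given test compound at varying concentrations for 24 hr. Cells were washed with ice-cold PBS/1% Tween and fixed in -20 °C methanol (10 min, 4 °C), then blocked 1 hr in 5% BSA/PBST at rt. Rabbit anti-Her2 (1:500) went on overnight at 4 °C, then HRP anti-rabbit IgG (1:1000) for 2 hr at rt. Read-out was chemiluminescence on a luminometer.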

[3] = test system: Hsp90 client proteins Her2, Raf-1, and Akt; assay: Western blot analysis of Hsp90 client protein degradation in MCF-7 cells; format: cell-based, human; settings: for IC50: Homo sapiens, MCF7, 24 h, read-out: Hsp90 client protein degradation IC50s; for degradation of Hsp90 client proteins (Her2, Raf-1, Akt) / effect on actin (non Hsp90-dependent protein): MCF-7 cells, 24 h, western blot
Method in brief: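 MCF-7 cells were seeded at 1×10^6 per dish and left to attach overnight. Test compound was added at varying concentrations and incubated 24 h at 37 °C, 5% CO2. Cells were then harvested and client protein levels analysed by western blot using a previously reported method.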

[4] = test system: MCF-7 cells; assay: Anti-proliferation assay; format: cell-based, human
Method in brief: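 MCF-7 cells were grown in 1:1 DMEM:Ham's F-12 with non-essential amino acids, 2 mM L-glutamine, penicillin/streptomycin and 10% FBS, at 37 °C and 5% CO2. They were seeded at 2000/well and left to attach overnight. Test compound was added at varying concentrations in DMSO (1% final) for 72 hr. Viable cells were measured by MTS/PMS and normalised to 1% DMSO wells as 100% proliferation.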

[5] = test system: Hsp90; settings: assay validation; cited from earlier work

## COc1ccc(C2=C(NC(=O)C3CCCCC3)C(=O)c3ccccc3C2=O)cc1 [Compound 13i]
[1]
  inhibition of luciferase refolding (in words): low micromolar activity

## COc1ccc(C2=C(NC(=O)c3cccc(Cl)c3)C(=O)c3ccccc3C2=O)cc1 [Compound 13b]
[2]
  fold decrease in Her2 degradative activity for meta substituents: 6 fold

## COc1ccc(C2=C(NC(=O)c3ccc(OC)c(-c4cccc(OC)c4)c3)C(=O)c3ccccc3C2=O)cc1 [Compound 11, 3’,6-dimethoxy-N-(3-(4-methoxyphenyl)-1,4-dioxo-1,4-dihydronaphthalen-2-yl)biphenyl-3-carboxamide]
[1]
  inhibition of luciferase refolding (in words): unable to inhibit luciferase refolding

## CC(=O)NC1=C(c2ccc(Cl)cc2)C(=O)c2ccccc2C1=O [Compound 3g]
[3]
  IC50: 10 to 20 µM
  degradation of Hsp90 client proteins (Her2, Raf-1, Akt): induced the degradation of these client proteins in a concentration-dependent manner
  effect on actin (non Hsp90-dependent protein): no similar effects on actin

## COc1ccc(C2=C(NC(=O)c3cccc4ccccc34)C(=O)c3ccccc3C2=O)cc1 [Compound 13g]
[2]; vs 4d
  fold decrease in Her2 activity compared to the corresponding benzamide (4d): 3 fold

## COc1cccc(-c2cc(C(=O)NC3=C(Cl)C(=O)c4ccccc4C3=O)ccc2OC)c1 [Compound 12]
[3]
  IC50: 10 to 20 µM
  degradation of Hsp90 client proteins (Her2, Raf-1, Akt): induced the degradation of these client proteins in a concentration-dependent manner
  effect on actin (non Hsp90-dependent protein): no similar effects on actin
[4]; Homo sapiens, MCF7, read-out: anti-proliferative activity IC50
  IC50: 1.7 to 3 µM
[1]
  inhibition of luciferase refolding (in words): low micromolar activity

## CO[C@@H]1[C@@H](OC(N)=O)[C@@H](O)[C@H](Oc2ccc3c(O)c(NC(=O)c4ccc(O)c(CC=C(C)C)c4)c(=O)oc3c2C)OC1(C)C [novobiocin]
[5]
  reduction of luciferase renaturation by known Hsp90 inhibitors: significantly reduce the renaturation of luciferase

## COc1ccc(C2=C(NC(=O)c3ccc4ccccc4c3)C(=O)c3ccccc3C2=O)cc1 [Compound 13h]
[2]
  Her2 degradative activity (in words): complete loss of Her2 degradative activity

## COc1ccc(C2=C(NC(=O)c3ccccc3Cl)C(=O)c3ccccc3C2=O)cc1 [Compound 13a]
[3]
  IC50: 5 to 10 µM
  degradation of Hsp90 client proteins (Her2, Raf-1, Akt): induced the degradation of these client proteins in a concentration-dependent manner
  effect on actin (non Hsp90-dependent protein): no similar effects on actin

## COc1ccc(C2=C(NC(=O)c3cccc(OC)c3)C(=O)c3ccccc3C2=O)cc1 [Compound 13e]
[2]
  fold decrease in Her2 degradative activity for meta substituents: 15 fold

## CC(=O)C1=C(c2ccccc2)C(=O)c2ccccc2C1=O [HTS1]
[4]; MCF-7 vs SKBr3
  fold greater anti-proliferative activity against MCF-7 cells compared to SKBr3 cells: 4 fold
